Key:
[1] = system: Rattus norvegicus; experiment: Glucose levels were determined in an acute in vivo study for inhibition of gluconeogenesis in normal male Sprague-Dawley rats; type: functional; set-up: concentration or dose not given beside the values
Method in brief: (§1)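 Normal male Sprague-Dawley rats (200-300 g) fasted 18 h; five per group given compound by oral gavage at 100 µmol/kg in carboxymethylcellulose vehicle or vehicle alone. At 3 h, cardiac-puncture blood under brief CO₂ anesthesia; serum β-hydroxybutyrate (ketones) and glucose expressed as % of control; Student's t-test.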

[2] = system: Rattus norvegicus; experiment: Testes weight (treated)/body weight(treated)]/[testes weight(control)/body weight(control)] x 100 at a dose of 700 umol/kg/day; type: functional
[3] = AUC was measured from the graph plotted against blood plasma concentration and time at the dose of 300 uMol/kg,; type: ADME
[4] = system: Rattus norvegicus; experiment: Ketone levels were determined in an acute in vivo study for inhibition of gluconeogenesis in normal male Sprague-Dawley rats; type: functional; set-up: concentration or dose not given beside the values; method in brief: as §1
[5] = AUC was measured from the graph plotted against blood plasma concentration and time at the dose of 700 uMol/kg,; type: ADME
[6] = system: Rattus norvegicus; experiment: Testes weight (treated)/body weight(treated)]/[testes weight(control)/body weight(control)] x 100 at a dose of 700 uM/kg/day; type: functional
[7] = system: Rattus norvegicus; experiment: In vivo percentage efficacy, measured as ability to decrease blood glucose percentage after 11.25 days.; type: functional; set-up: concentration or dose not given beside the values
Method in brief: (§2)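 Rats (250-300 g) on high-fat purified diet, made diabetic by 40 mg/kg streptozotocin iv (tail vein) 3 days into diet. Selected by glucose criteria, including an oral glucose load (1.35 g/kg dextrose) after an 18 h fast. Dosed orally once daily at 70 µmol/kg in CMC for 11 days. Blood glucose taken 6 h post-dose (food removed). % efficacy: 100% = normalization to 60 mg/dL.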

[8] = system: Rattus norvegicus; experiment: In vivo percentage efficacy, measured as ability to decrease blood glucose percentage after 8.25 days in rats; type: functional; set-up: concentration or dose not given beside the values; method in brief: as §2
[9] = AUC was measured from the graph plotted against blood plasma concentration and time at the dose of 300 uMol/kg; type: ADME, cell-free
[10] = AUC was measured from the graph plotted against blood plasma concentration and time at the dose of 150 uMol/kg,; type: ADME
[11] = system: Rattus norvegicus; experiment: In vivo percentage efficacy, measured as ability to decrease blood glucose percentage after 8.25 days; type: functional; set-up: concentration or dose not given beside the values; method in brief: as §2
[12] = system: Rattus norvegicus; experiment: Testes weight (treated)/body weight(treated)]/[testes weight(control)/body weight(control)] x 100 at a dose of 350 umol/kg/day; type: functional
[13] = AUC was measured from the graph plotted against blood plasma concentration and time at the dose of 150 uMol/kg
[14] = system: Rattus norvegicus; experiment: In vivo percentage efficacy was measured as ability to decrease blood glucose percentage after 11.25 days in rats; type: functional; method in brief: as §2

Compound	Control [1]	AUC [3]	Serum ketone level, % of control [4]	Efficacy [7]	Efficacy [8]	other results
CC(C)(C)C(=O)c1ccc(C(=O)NC(=O)c2ccc(C(=O)C(C)(C)C)cc2)cc1	92%	122 µg·h/mL	<21%	–	–	Control [2]: 101%; AUC [5]: 2670 µg·h/mL
CO/N=C(\OC(=O)c1ccc(C(=O)C(C)(C)C)cc1)c1ccc(C(=O)C(C)(C)C)cc1	98%	85 µg·h/mL	<30%	<59%	<64%	Control [6]: 96%; AUC [5]: 325 µg·h/mL
C=CCOC(c1ccc(C(=O)O)cc1)C(C)(C)C (centres undefined)	107%	–	<29%	–	–	AUC [9]: 941 µg·h/mL
CC(C)(C)C(=O)c1ccc(C(=O)O/C(=N\OCC(=O)O)c2ccc(C(=O)C(C)(C)C)cc2)cc1	<63%	2030 µg·h/mL	<19%	<102%	<90%	AUC [10]: 1000 µg·h/mL
CC(C)(C)C(=O)c1ccc(C(N)=O)cc1	–	–	–	–	–	Control [2]: <48%
CC(C)(C)C(=O)c1ccc(C(=O)O/C(=N\OCCO)c2ccc(C(=O)C(C)(C)C)cc2)cc1	98%	565 µg·h/mL	<15%	<92%	<92%	AUC [10]: 122 µg·h/mL
CC(C)(C)C(=O)c1ccc(C(=O)N(CC(=O)O)C(=O)c2ccc(C(=O)C(C)(C)C)cc2)cc1	<56%	1080 µg·h/mL	<6%	<47%	–	Efficacy [11]: <53%
COCCO/N=C(\OC(=O)c1ccc(C(=O)C(C)(C)C)cc1)c1ccc(C(=O)C(C)(C)C)cc1	<49%	1850 µg·h/mL	<19%	<108%	<109%	–
CC(C)(C)C(O)c1ccc(C(=O)O)cc1 (centres undefined)	<50%	–	–	–	–	Control [12]: <74%
CC(C)(C)C1(c2ccc(C(=O)O)cc2)OCCCO1	111%	1400 µg·h/mL	<15%	<65%	–	Efficacy [11]: <41%
CC(C)(C)C(=O)c1ccc(C(=O)O/C(=N\OCCCC(=O)O)c2ccc(C(=O)C(C)(C)C)cc2)cc1	<70%	1630 µg·h/mL	<15%	–	–	–
CC(C)(C)O/N=C(\OC(=O)c1ccc(C(=O)C(C)(C)C)cc1)c1ccc(C(=O)C(C)(C)C)cc1	<70%	55 µg·h/mL	<50%	<98%	<80%	Control [6]: 102%
Cc1ccc(C2(C(C)(C)C)OCCO2)cc1	<58%	–	<12%	<64%	–	Efficacy [11]: <52%; AUC [13]: 1510 µg·h/mL; Control [2]: <52%; AUC [5]: 3560 µg·h/mL
CC(C)(C)C(=O)c1ccc(C2=NCCO2)cc1	<74%	886 µg·h/mL	<20%	–	–	–
CC(C)(C)C(=O)c1ccc(C(=O)N[C@@H](Cc2ccccc2)C(=O)O)cc1	–	964 µg·h/mL	<4%	–	–	AUC [5]: 2930 µg·h/mL
COC(c1ccc(C(=O)O)cc1)C(C)(C)C (centres undefined)	<81%	1020 µg·h/mL	<17%	<59%	–	Efficacy [11]: <23%
CC(C)(C)[C@@H](O)c1ccc(C(=O)O)cc1	<42%	–	<23%	–	<64%	Efficacy [14]: <63%; Control [12]: <59%
CC(C)(C)C(=O)c1ccc(C2=N[C@@H](Cc3ccccc3)C(=O)O2)cc1	<90%	413 µg·h/mL	<21%	–	–	–
CO/N=C(\OC(=O)c1ccc([C@@H](O)C(C)(C)C)cc1)c1ccc([C@H](O)C(C)(C)C)cc1 (relative stereo)	<61%	2370 µg·h/mL	<17%	–	–	–
CC(C)(C)C(=O)c1ccc(C(=O)N(C(=O)c2ccc(C(=O)C(C)(C)C)cc2)C(=O)c2cccnc2)cc1	95%	–	<46%	<74%	–	Efficacy [11]: <73%; Control [12]: 95%; AUC [9]: 64 µg·h/mL
C=CCO/N=C(\OC(=O)c1ccc(C(=O)C(C)(C)C)cc1)c1ccc(C(=O)C(C)(C)C)cc1	105%	158 µg·h/mL	<43%	<85%	<53%	–
CC(C)(C)C(=O)c1ccc(C(=O)O)cc1	–	–	–	–	–	Control [2]: <47%
CC1(C)COC(c2ccc(C(=O)O)cc2)(C(C)(C)C)OC1	105%	263 µg·h/mL	<18%	–	–	–
CC(C)(C)[C@H](O)c1ccc(C(=O)O)cc1	94%	–	<80%	–	–	Control [12]: <62%
CC(C)O/N=C(\OC(=O)c1ccc(C(=O)C(C)(C)C)cc1)c1ccc(C(=O)C(C)(C)C)cc1	94%	155 µg·h/mL	<41%	<98%	<80%	AUC [10]: 94 µg·h/mL
CC(C)(C)C(=O)c1ccc(C(=O)NC(=O)c2ccc(F)cc2)cc1	<65%	588 µg·h/mL	<13%	<54%	–	Efficacy [11]: <57%; Control [2]: <63%; AUC [5]: 2570 µg·h/mL

Source: ChEMBL document CHEMBL1132198, “Hypoglycemic prodrugs of 4-(2,2-dimethyl-1-oxopropyl)benzoic acid” (J Med Chem, 1999)
